Like-named read-outs stand apart in the source and are kept apart here. Marks after values point to notes of the source that are not given here.
Columns and labels:
[1] = healthy subjects, cited from earlier work
[2] = system: plasma 24S‐hydroxycholesterol (24HC); test: Pharmacodynamics: time‐matched percentage change from baseline in plasma 24HC; assay type: in vivo, human
Method in brief: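 Healthy adults (18-55 y, BMI 18-30 kg/m2), 6 active:2 placebo, double-blind; oral solution QD or BID after ≥8 h fast. 24HC by LC-MS/MS, validated 2.00-100 ng/mL. Time-matched % change from baseline; AUEC24/E24 for QD, AUEC12/E12 for BID.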

[3] = assay type: in vivo, human; details: for half-life / AUC: human; for half-life / AUC / CL/F, mean (CV%): plasma; for half-life: oral; for AUC: po, AUCτ, mean (CV%), AUCτ = AUC24
[4] = Urine pharmacokinetics; assay type: in vivo, human; details: for Ae t, mean (CV%) / f e, mean (CV%): urine
[5] = system: 24HC levels in the brain; details: single oral administration in mice; cited from earlier work
[6] = system: CH24H; details: CH24H‐knockout mice vs wild‐type controls; cited from earlier work
[7] = day 14, 400 mg dose (range 100‐400 mg QD)
[8] = soticlestat 100 mg QD oral solution, day 1
[9] = soticlestat 100 mg QD oral solution, day 14
[10] = soticlestat 300 mg QD oral solution, day 1
[11] = soticlestat 300 mg QD oral solution, day 14
[12] = soticlestat 400 mg QD oral solution, day 1
[13] = soticlestat 400 mg QD oral solution, day 14
[14] = soticlestat 600 mg QD oral solution, day 1

O=C(c1cccnc1-c1ccncc1)N1CCC(O)(Cc2ccccc2)CC1 [Soticlestat, soticlestat]
tolerability of single doses ([1]; doses up to 1350 mg): well tolerated | circulating levels of 24HC ([1]; single rising doses): dose‐dependent reduction | 24HC AUECτ, mean (CV%), percentage change from baseline (day −1) ([2]; AUECτ = AUEC12, 300 mg BID, day 1): −6.90 (−75.9) % | 24HC AUECτ, mean (CV%), percentage change from baseline (day −1) ([2]; AUECτ = AUEC24, 100 mg QD, day 1): −8.15 (−45.4) % | 24HC AUECτ, mean (CV%), percentage change from baseline (day −1) ([2]; AUECτ = AUEC24, 100 mg QD, day 14): −46.8 (−9.2) % | 24HC AUECτ, mean (CV%), percentage change from baseline (day −1) ([2]; AUECτ = AUEC24, 300 mg QD, day 1): −12.7 (−36.5) % | 24HC AUECτ, mean (CV%), percentage change from baseline (day −1) ([2]; AUECτ = AUEC24, 300 mg QD, day 14): −61.9 (−17.0) % | 24HC AUECτ, mean (CV%), percentage change from baseline (day −1) ([2]; AUECτ = AUEC24, 400 mg QD, day 1): −11.7 (−34.5) % | 24HC AUECτ, mean (CV%), percentage change from baseline (day −1) ([2]; AUECτ = AUEC24, 400 mg QD, day 14): −62.7 (−7.3) % | 24HC AUECτ, mean (CV%), percentage change from baseline (day −1) ([2]; AUECτ = AUEC24, 600 mg QD, day 1): −14.0 (−27.9) % | 24HC E t, mean (CV%), percentage change from baseline (day −1) ([2]; E t = E 12, 300 mg BID, day 1): −10.5 (−63.8) % | 24HC E t, mean (CV%), percentage change from baseline (day −1) ([2]; E t = E 24, 100 mg QD, day 1): −20.9 (−49.0) % | 24HC E t, mean (CV%), percentage change from baseline (day −1) ([2]; E t = E 24, 100 mg QD, day 14): −49.1 (−11.9) % | 24HC E t, mean (CV%), percentage change from baseline (day −1) ([2]; E t = E 24, 300 mg QD, day 1): −22.4 (−19.5) % | 24HC E t, mean (CV%), percentage change from baseline (day −1) ([2]; E t = E 24, 300 mg QD, day 14): −63.8 (−19.3) % | 24HC E t, mean (CV%), percentage change from baseline (day −1) ([2]; E t = E 24, 400 mg QD, day 1): −28.4 (−28.1) % | 24HC E t, mean (CV%), percentage change from baseline (day −1) ([2]; E t = E 24, 400 mg QD, day 14): −65.6 (−6.0) % | 24HC E t, mean (CV%), percentage change from baseline (day −1) ([2]; E t = E 24, 600 mg QD, day 1): −30.6 (−41.0) % | maximum decrease from baseline in 24HC AUEC24 [2, 7]: 62.66% | maximum decrease from baseline in 24HC E24 [2, 7]: 65.59% | increase in AUCτ at steady state (accumulation ratio based on AUC) ([3]; 300 mg QD for 14 days): ~1.42 fold | increase in C max at steady state (day 14 vs day 1) ([3]; 300 mg QD for 14 days): approximately 1.74 fold | accumulation ratio based on AUC ([3]; 400 mg QD): 1.20 | dose proportionality of steady‐state exposure ([3]; 100‐400 mg QD, 14 days): slightly greater than dose‐proportional | increase in single‐dose mean AUC∞ over 6‐fold dose range ([3]; day 1, 100‐600 mg): 9.35 fold | increase in single‐dose mean C max over 6‐fold dose range ([3]; day 1, 100‐600 mg): 6.55 fold | time‐dependent effect of PK on repeat dosing ([3]; day 1 vs day 14): not apparent | increase in mean AUCτ over 4‐fold dose range ([3]; day 14, 100‐400 mg QD): 6.12 fold | increase in mean C max over 4‐fold dose range ([3]; day 14, 100‐400 mg QD): 6.08 fold | half-life ([3]; elimination half‐life, overall, as summarised in abstract): ~4 h | half-life ([3]; mean half‐life, at 300 mg QD and 400 mg QD): ~4 h | half-life ([3]; mean terminal elimination half‐life (t ½z), range across groups, day 1 and day 14, all doses): 3.49 to 4.83 h | AUC ([3]; 100 mg, soticlestat 100 mg QD oral solution, day 1): 446 ng·h/mL | AUC ([3]; 100 mg, soticlestat 100 mg QD oral solution, day 14): 458 ng·h/mL | AUC ([3]; 300 mg, soticlestat 300 mg QD oral solution, day 1): 2030 ng·h/mL | AUC ([3]; 300 mg, soticlestat 300 mg QD oral solution, day 14): 2690 ng·h/mL | AUC ([3]; 400 mg, soticlestat 400 mg QD oral solution, day 1): 2500 ng·h/mL | AUC ([3]; 400 mg, soticlestat 400 mg QD oral solution, day 14): 2800 ng·h/mL | AUC ([3]; 600 mg, soticlestat 600 mg QD oral solution, day 1): 4180 ng·h/mL | exposure accumulation on day 14 compared with day 1 ([3]; once‐daily dosing of 100 or 400 mg for 14 days): did not appear to result in exposure accumulation | CL/F, mean (CV%) [3, 8]: 248 (40.4) ^c L/h | CL/F, mean (CV%) [3, 9]: 234 (29.6) L/h | CL/F, mean (CV%) ([3]; soticlestat 300 mg BID oral solution, day 1 after first dose): 232 (47.3) ^e L/h | CL/F, mean (CV%) [3, 10]: 185 (47.6) L/h | CL/F, mean (CV%) [3, 11]: 130 (43.9) L/h | CL/F, mean (CV%) [3, 12]: 187 (38.8) L/h | CL/F, mean (CV%) [3, 13]: 166 (44.4) L/h | CL/F, mean (CV%) [3, 14]: 194 (57.5) L/h | dose proportionality of systemic exposure ([3]; single doses of 100‐600 mg QD): slightly greater than dose‐proportional | renal excretion / renal elimination ([4]; all doses): negligible | Ae t, mean (CV%) ([4]; Ae τ = Ae 12, soticlestat 300 mg BID oral solution, day 1): 0.490 (75.9) mg | Ae t, mean (CV%) ([4]; Ae τ = Ae 24, soticlestat 100 mg QD oral solution, day 1): 0.0900 (25.6) mg | Ae t, mean (CV%) ([4]; Ae τ = Ae 24, soticlestat 100 mg QD oral solution, day 14): 0.0800 (30.0) mg | Ae t, mean (CV%) ([4]; Ae τ = Ae 24, soticlestat 300 mg QD oral solution, day 1): 0.660 (84.3) mg | Ae t, mean (CV%) ([4]; Ae τ = Ae 24, soticlestat 300 mg QD oral solution, day 14): 0.56 (83.4) mg | Ae t, mean (CV%) ([4]; Ae τ = Ae 24, soticlestat 400 mg QD oral solution, day 1): 0.920 (47.7) mg | Ae t, mean (CV%) ([4]; Ae τ = Ae 24, soticlestat 400 mg QD oral solution, day 14): 1.01 (31.9) mg | Ae t, mean (CV%) ([4]; Ae τ = Ae 24, soticlestat 600 mg QD oral solution, day 1): 1.440 (74.4) mg | f e, mean (CV%) [4, 8]: 0.0900 (25.6) % | f e, mean (CV%) [4, 9]: 0.0800 (30.0) % | f e, mean (CV%) ([4]; soticlestat 300 mg BID oral solution, day 1): 0.160 (75.9) % | f e, mean (CV%) [4, 10]: 0.220 (84.3) % | f e, mean (CV%) [4, 11]: 0.190 (83.4) % | f e, mean (CV%) [4, 12]: 0.230 (47.7) % | f e, mean (CV%) [4, 13]: 0.250 (31.9) % | f e, mean (CV%) [4, 14]: 0.240 (74.4) % | 24HC levels in the brain [5]: dose‐dependent reduction in 24HC levels in the brain | soticlestat distribution in the brain [6]: substantially lower level of soticlestat distribution in the brain than wild‐type controls

Source: paper PMC9305210 (British Journal of Clinical Pharmacology, 2022)
